From ChEMBL document CHEMBL2169798, “Discovery of a Plasmodium falciparum glucose-6-phosphate dehydrogenase 6-phosphogluconolactonase inhibitor (R,Z)-N-((1-ethylpyrrolidin-2-yl)methyl)-2-(2-fluorobenzylidene)-3-oxo-3,4-dihydro-2H-benzo[b][1,4]thiazine-6-carboxamide (ML276) that reduces parasite growth in vitro” (J Med Chem, 2012) come the findings set out here.

≈ marks a conversion by molar mass, not a printed value. Calls of active or inactive are those of the source. The rule behind the calls is not given here.

A short description of data set [1]: Drug degradation in PBS buffer assessed as compound depletion at pH 7.4 after 24 hrs by RP-LCMS analysis in presence of glutathione. Type of data set: physicochemical. Particulars: PBS buffer with glutathione, read-out: Drug metabolism. In a few lines:
(§1)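 Compound from a 1 mM DMSO stock, final 10 μM with 1% DMSO, in PBS pH 7.4 with 5 equivalents glutathione (from a 10 mM PBS stock), shaken in capped glass vials at 23 °C. Aliquots were analysed by RP-HPLC-MS on a C18 column at 0, 0.5, 1, 2, 4, 6, 18 and […]. Percent remaining versus 0 h was taken from peak AUC.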

A short description of data set [2]: Drug degradation in PBS buffer assessed as compound depletion at pH 7.4 after 30 mins by RP-LCMS analysis in presence of glutathione. The format is physicochemical. Particulars: pH 7.4, 0.5 h. The gist of the method: as §1
Data set [3] can be described thus: Chemical stability in PBS buffer at pH 7.4 at 10 uM up to 18 hrs by RP-LCMS analysis in presence of glutathione. Particulars: pH 7.4, 18 h. Type of data set: physicochemical. The gist of the method: as §1
Another data set deals with Liver. Briefly: Stability in mouse liver microsomes assessed as compound remaining after 1 hr. The format is ADME, Microsome.
Data set [4] has as its system Plasma. Kind of data set: Plasma protein binding in mouse at 1 uM. Type of data set: ADME, cell-free.
Data set [5] is described as follows: Aqueous solubility in PBS buffer at pH 7.4. The format is physicochemical.
Data set [6] can be described thus: Permeability of the compound at donor pH 6.2 by PAMPA. The format is ADME. (In PAMPA a lipid-coated filter parts donor from acceptor wells.)
Data set [7] has as its target T1, Glucose-6-phosphate 1-dehydrogenase (Plasmodium falciparum, UniProt Q25856).
T1 sequence (Q25856 whole entry): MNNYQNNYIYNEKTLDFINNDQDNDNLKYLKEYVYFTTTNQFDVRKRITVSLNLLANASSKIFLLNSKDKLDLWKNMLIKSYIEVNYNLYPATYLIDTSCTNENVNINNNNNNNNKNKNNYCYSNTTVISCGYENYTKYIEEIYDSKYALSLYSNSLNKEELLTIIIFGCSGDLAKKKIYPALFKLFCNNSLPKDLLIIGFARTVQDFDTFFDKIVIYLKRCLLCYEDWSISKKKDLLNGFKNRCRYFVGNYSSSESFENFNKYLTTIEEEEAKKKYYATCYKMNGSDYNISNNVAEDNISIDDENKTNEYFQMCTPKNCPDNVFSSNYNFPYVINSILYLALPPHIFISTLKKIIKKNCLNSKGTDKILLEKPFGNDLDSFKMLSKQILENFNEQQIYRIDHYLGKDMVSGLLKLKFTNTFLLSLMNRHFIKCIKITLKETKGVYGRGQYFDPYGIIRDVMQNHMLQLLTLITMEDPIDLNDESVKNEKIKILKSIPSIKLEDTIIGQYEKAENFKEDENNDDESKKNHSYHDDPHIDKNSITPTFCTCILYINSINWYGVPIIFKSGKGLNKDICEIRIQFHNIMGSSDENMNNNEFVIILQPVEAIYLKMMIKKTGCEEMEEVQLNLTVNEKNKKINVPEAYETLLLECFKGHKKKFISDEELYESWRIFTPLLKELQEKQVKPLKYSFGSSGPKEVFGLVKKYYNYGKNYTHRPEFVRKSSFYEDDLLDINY
Kind of data set: Inhibition of Plasmodium falciparum glucose-6-phosphate dehydrogenase after 2 hrs by resazurin/diaphorasecoupled assay.

The nature of data set [8]: Aqueous solubility in pION's buffer at pH 6.2. Type of data set: physicochemical.
In data set [9] the test system is Plasma. Briefly: Plasma protein binding in human at 1 uM. Type of data set: ADME, cell-free.
Data set [10] relates to Plasma. Briefly: Plasma protein binding in mouse at 10 uM. Type of data set: ADME, cell-free.
The test system of data set [11] is Plasmodium falciparum. Kind of data set: Mixed type inhibition of Plasmodium falciparum glucose-6-phosphate dehydrogenase-6-phosphogluconolactonase using NADP+ as substrate by Lineweaver-Burk plot analysis. The gist of the method:
(§2)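 PfGluPho at 0.2 μg/mL final, with 0.005% Tween 20, 3.3 mM MgCl2, 1 mM TCEP and 0.05 M Tris. G6P was varied at 5 μM NADP+; NADP+ was varied at 25 μM G6P. Compound was titrated at the same time. NADPH fluorescence (ex340/em460) was followed for 10 min and initial slopes taken. Lineweaver-Burk plots gave Km and Vmax, and α came from a rate equation.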

Data set [12] in a line: Permeability of the compound at donor pH 7.4 by PAMPA. The format is ADME.
The nature of data set [13]: Aqueous solubility in pION's buffer at pH 5. The format is physicochemical.
Data set [14] in a line: Permeability of the compound at donor pH 5 by PAMPA. The format is ADME.
Data set [15] has as its system Plasmodium falciparum. Kind of data set: Antimalarial activity against chloroquine-sensitive Plasmodium falciparum 3D7 cells assessed as Plasmodium falciparum growth inhibition after 72 hrs by isotopic drug sensitivity assay. Particulars: 3D7, 72 h. The format is functional, organism-based. In a few lines:
(§3)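 Infected RBCs plated at 0.25% parasitemia (>70% rings), 1.25% hematocrit, hypoxanthine-free medium; serial compound concentrations, chloroquine control. 48 h incubation, then 0.5 μCi 3H-hypoxanthine for another 24 h. Cells harvested on glass fibre filters, radioactivity counted as growth measure. IC50 by non-linear regression; run twice, each in triplicate.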

In the next data set the test system is Hepatocyte. Kind of data set: Toxicity against Fa2N-4 immortalized human hepatocytes. The format is cell-based. Particulars: read-out: LC50 (the source's name).
Data set [16] is described as follows: Blood brain barrier permeability of the compound at pH 7.4 by PAMPA. Type of data set: ADME.
The target of data set [17] is Glucose-6-phosphate 1-dehydrogenase (Homo sapiens, UniProt P11413). Briefly: Inhibition of human glucose-6-phosphate dehydrogenase after 90 mins by resazurin/diaphorasecoupled assay. In a few lines:
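Dose response with a top final concentration of […] and 0.8% final DMSO, in 50 mM Tris pH 7.5, 0.005% Tween 20 and 1 mg/mL BSA. The enzyme solution held 0.05 μg/mL hG6PD. The substrate solution held 0.64 mM G6P, 12 μM NADP+, 6.6 mM MgCl2, 2 U/mL diaphorase and 0.28 mM resazurin.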
Background: Alamar Blue is a resazurin reagent that responds to reducing activity.

The test system of data set [18] is Plasma. Kind of data set: Plasma protein binding in human at 10 uM. The format is ADME, cell-free.
For data set [19], the system named is Plasmodium falciparum. Kind of data set: Competitive inhibition of Plasmodium falciparum glucose-6-phosphate dehydrogenase-6-phosphogluconolactonase using glucose-6-phosphate as substrate by Lineweaver-Burk plot analysis. In a few lines:
as §2

Data set [20] in a line: Aqueous solubility in pION's buffer at pH 7.4. The format is physicochemical.
Data set [21] deals with T1, Glucose-6-phosphate 1-dehydrogenase. Kind of data set: Inhibition of Plasmodium falciparum glucose-6-phosphate dehydrogenase after 45 mins by orthogonal assay. In a few lines:
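Direct NADPH read without coupling: PfGluPho (0.4 μg/mL enzyme solution) in 50 mM Tris pH 7.5, 0.005% Tween 20, 1 mg/mL BSA; substrate 40 μM G6P, 6 μM NADP+, 6.6 mM MgCl2.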

Data set [22] relates to Plasma. Kind of data set: Stability in human plasma assessed as compound remaining after 3 hrs. Type of data set: ADME, cell-free.
For data set [23], the system named is Plasma. Briefly: Stability in mouse plasma assessed as compound remaining after 3 hrs. The format is ADME, cell-free.
For another data set, the system named is Liver microsomes. Briefly: Stability in human liver microsomes assessed as compound remaining after 1 hr. Type of data set: ADME, Microsome.
Data set [24] concerns Plasmodium falciparum. Kind of data set: Antimalarial activity against chloroquine-resistant Plasmodium falciparum Dd2 cells assessed as Plasmodium falciparum growth inhibition after 72 hrs by isotopic drug sensitivity assay. Particulars: Dd2, 72 h. The format is functional, organism-based. In a few lines:
as §3

Sequence of Glucose-6-phosphate 1-dehydrogenase (Homo sapiens, UniProt P11413) (P11413 whole entry): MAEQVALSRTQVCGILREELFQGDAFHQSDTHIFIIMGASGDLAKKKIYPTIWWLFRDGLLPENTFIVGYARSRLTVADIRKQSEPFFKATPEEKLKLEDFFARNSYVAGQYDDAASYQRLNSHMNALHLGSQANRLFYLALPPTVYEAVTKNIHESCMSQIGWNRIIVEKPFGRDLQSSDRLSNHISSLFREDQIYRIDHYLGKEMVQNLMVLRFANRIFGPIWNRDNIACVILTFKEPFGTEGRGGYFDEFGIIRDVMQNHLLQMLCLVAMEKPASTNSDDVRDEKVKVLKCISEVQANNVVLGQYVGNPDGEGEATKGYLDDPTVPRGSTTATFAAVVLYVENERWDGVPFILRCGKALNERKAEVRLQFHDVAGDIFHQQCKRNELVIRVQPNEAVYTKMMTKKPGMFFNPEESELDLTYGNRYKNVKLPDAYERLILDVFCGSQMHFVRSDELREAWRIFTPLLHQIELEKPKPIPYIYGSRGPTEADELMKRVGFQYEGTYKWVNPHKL

Take `C=C(CC)C(=O)c1ccc(OCC(=O)O)c(Cl)c1Cl` [ETHACRYNIC ACID]: the degraded at 24 h in data set [1] is 97%. In addition, in [2], the Drug metabolism result is listed as “Active”. For the same compound, the Stability result in [3] is “Stable”.

Take `CCN1CCC[C@@H]1CNC(=O)c1ccc2c(c1)NC(=O)/C(=C/c1ccccc1F)S2`: the Stability in the data set on Liver is recorded as 37.57%; in the data set on Plasma [22], 90.98%; with Plasma [23], 80.84%; in the data set on Liver microsomes it was 60.53%. Also, the PPB with Plasma [4] came to 98.95%; in the data set with Plasma [9], 98.39%; in the data set with Plasma [10] it was 98.34%; with Plasma [18] it was 97.98%. The solubility (commonly how much of the substance goes into solution per volume) in [5] was 166 µM (≈ 70.6 µg/mL); in data set [8] it was greater than 296 µM; in [13] it was greater than 296 µM; in data set [20], 69 µM (≈ 29.4 µg/mL). Also, the permeability in data set [6] is 737 ×10⁻⁶ cm/s; in data set [12] it was 806 ×10⁻⁶ cm/s; in [14], 29 ×10⁻⁶ cm/s; in data set [16], 233 ×10⁻⁶ cm/s. Also, the IC50 (usually the concentration that gives 50% inhibition) was 0.9 µM in data set [7]; 2.34 µM in the data set on Plasmodium falciparum [15]; greater than 80 µM in [17]; 1.9 µM in [21]; 3.71 µM in the data set on Plasmodium falciparum [24]. Also, the inhibition result with Plasmodium falciparum [11] and in the data set with Plasmodium falciparum [19] was “Active” throughout. The CC50 with Hepatocyte is greater than 50 µM.
